# Test results published in ChEMBL document CHEMBL1154419, “Pharmacodynamic effects of telavancin against methicillin-resistant and methicillin-susceptible Staphylococcus aureus strains in the presence of human albumin or serum and in an in vitro kinetic model” (Antimicrob Agents Chemother, 2007).
# Activity calls are given as the source filed them. The calls are words filed in the database; no cut-off is given here.
# Legend:
# [1] = tested on: Staphylococcus aureus; assay: Antibacterial activity against methicillin-susceptible Staphylococcus aureus ATCC 13709 assessed as change in bacterial burden at 40 mg/liter after 12 hrs; assay type: functional
# In short: (§1)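 In vitro kinetic model: spinner flask with 0.45-μm filter and prefilter, stirred, M-H broth at 37°C, starting inoculum approx. 5 × 10⁵ CFU/ml. Single initial drug dose of 1.0 to 40 mg/liter, with flow set to give a half-life of approx. 8 h. Viable counts at 0, 2, 4, 6, 8, 12 and 24 h. Duplicate runs per strain and concentration.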
# [2] = tested on: Plasma; assay: Protein binding in human plasma; assay type: ADME, cell-free
# [3] = tested on: Staphylococcus aureus; assay: Antibacterial activity against methicillin-susceptible Staphylococcus aureus ATCC 13709 assessed as change in bacterial burden at 1 mg/liter after 2 hrs; assay type: functional
# [4] = tested on: Staphylococcus aureus; assay: Antibacterial activity against methicillin-susceptible Staphylococcus aureus ATCC 13709 assessed as change in bacterial burden at 1 mg/liter after 24 hrs; assay type: functional
# [5] = Half life in human serum at 7.5 mg/kg; assay type: ADME, organism-based; set-up: dose 7.5 mg/kg
# [6] = tested on: Staphylococcus aureus; assay: Antibacterial activity against methicillin-resistant Staphylococcus aureus ATCC 33591 assessed as change in bacterial burden at 1 mg/liter after 8 hrs; assay type: functional; in short: as §1
# [7] = tested on: Staphylococcus aureus; assay: Antibacterial activity against methicillin-resistant Staphylococcus aureus ATCC 33591 assessed as change in bacterial burden at 2.5 mg/liter after 4 hrs; assay type: functional; in short: as §1
# [8] = tested on: Staphylococcus aureus; assay: Antibacterial activity against methicillin-resistant Staphylococcus aureus ATCC 33591 assessed as change in bacterial burden at 2.5 mg/liter after 6 hrs; assay type: functional; in short: as §1
# [9] = tested on: Staphylococcus aureus; assay: Antibacterial activity against methicillin-susceptible Staphylococcus aureus ATCC 13709 assessed as change in bacterial burden at 5 mg/liter after 8 hrs; assay type: functional
# [10] = tested on: Staphylococcus aureus; assay: Antibacterial activity against methicillin-resistant Staphylococcus aureus ATCC 33591 assessed as bacterial killing at 50 times MIC after 24 hrs; assay type: functional, organism-based
# In short: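 Static time-kill in M-H broth, in M-H broth with 40 g/liter fatty-acid-free purified human albumin, or in M-H broth with inactivated 50% human serum. Inoculum approx. 5 × 10⁵ CFU/ml, drug at 0.5, 1, 2.5, 5, 10, 25 and 50× MIC, 37°C. Samples at 0, 3, 6, 12 and 24 h plated on blood agar, counted after 24 h. Detection limit 5 × 10¹ CFU/ml. Run in duplicate.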
# [11] = tested on: Staphylococcus aureus; assay: Antibacterial activity against methicillin-resistant Staphylococcus aureus ATCC 33591 assessed as change in bacterial burden at 5 mg/liter after 8 hrs; assay type: functional; in short: as §1
# [12] = Half life in in vitro kinetic model containing Mueller-Hinton broth and bacteria; assay type: physicochemical; conditions: in vitro kinetic model with bacteria
# In short: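 Drug levels in kinetic-model samples measured by agar-well diffusion bioassay with Bacillus stearothermophilus ATCC 3032: 24 h prediffusion at 22°C, then overnight at 55°C; samples and standards in triplicate; detection limit 1 mg/liter.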
# [13] = tested on: Staphylococcus aureus; assay: Antibacterial activity against methicillin-susceptible Staphylococcus aureus ATCC 13709 assessed as bacterial killing at 10 times MIC after 6 hrs in PBS-nutrient depleted medium; assay type: functional, organism-based
# [14] = Cmax in human serum at 7.5 mg/kg; assay type: ADME, organism-based; set-up: dose 7.5 mg/kg
# [15] = tested on: Staphylococcus aureus; assay: Antibacterial activity against methicillin-susceptible Staphylococcus aureus ATCC 13709 assessed as change in bacterial burden at 20 mg/liter after 4 hrs; assay type: functional
# [16] = tested on: Staphylococcus aureus; assay: Antibacterial activity against methicillin-resistant Staphylococcus aureus ATCC 33591 assessed as bacterial killing at 10 times MIC after 6 hrs in MH-broth; assay type: functional, organism-based
# In short: (§2)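 Strain diluted in M-H broth to approx. 10⁵ CFU/ml and grown 6 h into log phase, then split. Broth tubes got drug at 10× MIC directly. PBS tubes were transferred to PBS and held 3 h more, then dosed at 10× MIC. Growth controls were run in each medium. Viable counts at 0, 3, 6, 9, 12 and 24 h. Run in duplicate.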
# [17] = tested on: Staphylococcus aureus; assay: Antibacterial activity against methicillin-susceptible Staphylococcus aureus ATCC 13709 assessed as change in bacterial burden at 10 mg/liter after 2 hrs; assay type: functional; in short: as §1
# [18] = tested on: Staphylococcus aureus; assay: Antibacterial activity against methicillin-resistant Staphylococcus aureus ATCC 33591 assessed as change in bacterial burden at 20 mg/liter after 4 hrs; assay type: functional; in short: as §1
# [19] = tested on: Staphylococcus aureus; assay: Antibacterial activity against methicillin-susceptible Staphylococcus aureus ATCC 13709 assessed as change in bacterial burden at 20 mg/liter after 2 hrs; assay type: functional
# [20] = tested on: Staphylococcus aureus; assay: Antibacterial activity against methicillin-resistant Staphylococcus aureus ATCC 33591 assessed as change in bacterial burden at 5 mg/liter after 12 hrs; assay type: functional; in short: as §1
# [21] = tested on: Staphylococcus aureus; assay: Antibacterial activity against methicillin-resistant Staphylococcus aureus ATCC 33591 assessed as bacterial killing at 10 times MIC after 24 hrs in PBS-nutrient depleted medium; assay type: functional, organism-based; in short: as §2
# [22] = tested on: Staphylococcus aureus; assay: Antibacterial activity against methicillin-susceptible Staphylococcus aureus ATCC 13709 assessed as change in bacterial burden at 40 mg/liter after 8 hrs; assay type: functional
# [23] = tested on: Staphylococcus aureus; assay: Antibacterial activity against methicillin-resistant Staphylococcus aureus ATCC 33591 assessed as change in bacterial burden at 2.5 mg/liter after 8 hrs; assay type: functional; in short: as §1
# [24] = tested on: Staphylococcus aureus; assay: Antibacterial activity against methicillin-susceptible Staphylococcus aureus ATCC 13709 assessed as change in bacterial burden at 2.5 mg/liter after 24 hrs; assay type: functional; in short: as §1
# [25] = tested on: Staphylococcus aureus; assay: Antibacterial activity against methicillin-susceptible Staphylococcus aureus ATCC 13709 assessed as bacterial regrowth at 5 mg/liter Cmax; assay type: functional, organism-based
# [26] = tested on: Staphylococcus aureus; assay: Antibacterial activity against methicillin-susceptible Staphylococcus aureus ATCC 13709 assessed as change in bacterial burden at 10 mg/liter after 6 hrs; assay type: functional; in short: as §1
# [27] = tested on: Staphylococcus aureus; assay: Antibacterial activity against methicillin-susceptible Staphylococcus aureus ATCC 13709 assessed as change in bacterial burden at 40 mg/liter after 2 hrs; assay type: functional; in short: as §1
# [28] = tested on: Staphylococcus aureus; assay: Antibacterial activity against methicillin-resistant Staphylococcus aureus COL infected New Zealand white rabbit endocarditis model assessed as reduction in mean aortic vegetation titer at 30 mg/kg, iv twice daily after 4 days; assay type: functional, Aorta
# [29] = tested on: Staphylococcus aureus; assay: Antibacterial activity against methicillin-resistant Staphylococcus aureus ATCC 33591 assessed as change in bacterial burden at 10 mg/liter after 4 hrs; assay type: functional; in short: as §1
# [30] = tested on: Staphylococcus aureus; assay: Antibacterial activity against methicillin-resistant Staphylococcus aureus ATCC 33591 assessed as change in bacterial burden at 1 mg/liter after 2 hrs; assay type: functional; in short: as §1
# [31] = tested on: Staphylococcus aureus; assay: Antibacterial activity against methicillin-resistant Staphylococcus aureus ATCC 33591 assessed as change in bacterial burden at 5 mg/liter after 2 hrs; assay type: functional; in short: as §1
# [32] = tested on: Staphylococcus aureus; assay: Antibacterial activity against methicillin-resistant Staphylococcus aureus ATCC 33591 assessed as change in bacterial burden at 10 mg/liter after 6 hrs; assay type: functional; in short: as §1
# [33] = tested on: Staphylococcus aureus; assay: Antibacterial activity against methicillin-susceptible Staphylococcus aureus ATCC 13709 assessed as bacterial killing at 10 times MIC after 6 hrs in MH-broth; assay type: functional, organism-based
# [34] = AUC (0 to 24 hrs) in human at 10 mg/kg once daily; assay type: ADME, organism-based; set-up: time < 24 hr, dose 10 mg/kg; conditions: plasma
# [35] = tested on: Staphylococcus aureus; assay: Antibacterial activity against methicillin-susceptible Staphylococcus aureus ATCC 13709 assessed as change in bacterial burden at 20 mg/liter after 8 hrs; assay type: functional; in short: as §1
structure (smiles),measurement,setting,value
CCCCCCCCCCNCCN[C@@]1(C)C[C@H](O[C@H]2[C@H](Oc3c4cc5cc3Oc3ccc(cc3Cl)[C@@H](O)[C@@H](NC(=O)[C@@H](CC(C)C)NC)C(=O)N[C@@H](CC(N)=O)C(=O)N[C@H]5C(=O)N[C@H]3C(=O)N[C@H](C(=O)N[C@H](C(=O)O)c5cc(O)c(CNCP(=O)(O)O)c(O)c5-c5cc3ccc5O)[C@H](O)c3ccc(c(Cl)c3)O4)O[C@H](CO)[C@@H](O)[C@@H]2O)O[C@@H](C)[C@H]1O [TELAVANCIN],deltalog10CFU/ml,[1],-4.7
same,Activity,[2],92%
same,deltalog10CFU/ml,[3],-0.8
same,deltalog10CFU/ml,[4],-0.5
same,half-life,[5],7 h
same,deltalog10CFU/ml,[6],-3.5
same,deltalog10CFU/ml,[7],-1.7
same,deltalog10CFU/ml,[8],-2.7
same,deltalog10CFU/ml,[9],-4
same,Activity,[10],Active
same,deltalog10CFU/ml,[11],-3.6
same,half-life,[12],8 h
same,Activity,[13],Active
same,Cmax,[14],60 µg/mL
same,deltalog10CFU/ml,[15],-2.9
same,Activity,[16],Active
same,deltalog10CFU/ml,[17],-1.2
same,deltalog10CFU/ml,[18],-2.1
same,deltalog10CFU/ml,[19],-1.3
same,deltalog10CFU/ml,[20],-4.2
same,Activity,[21],Active
same,deltalog10CFU/ml,[22],-4.7
same,deltalog10CFU/ml,[23],-3.2
same,deltalog10CFU/ml,[24],-2.9
same,Activity,[25],Active
same,deltalog10CFU/ml,[26],-3.3
same,deltalog10CFU/ml,[27],-1.9
same,log10CFU/g,[28],4.7
same,deltalog10CFU/ml,[29],-2.2
same,deltalog10CFU/ml,[30],-1
same,deltalog10CFU/ml,[31],-0.9
same,deltalog10CFU/ml,[32],-3
same,Activity,[33],Active
same,AUC at 24 h,[34],51000 ng·h/mL
same,deltalog10CFU/ml,[35],-4.6
